In PMC4857052 (Molecular pharmacology, 2012):
Entries after “also recorded” stand apart in the source; their conditions may differ.

Legend:
TbU1 = conditions: procyclic forms (PCF), NE = no effect on uptake at concentration indicated, ref De Koning and Jarvis (1998), Papageorgiou et al. (2005), Gudin et al. (2006), cited from earlier work; for Ki: read-out: Ki, U1
[1] = system: T. b. brucei bloodstream forms strain 427 WT; assay: Alamar blue drug sensitivity assay, wild-type; type: cell-based, Trypanosoma brucei brucei; conditions: for effect on bloodstream trypanosomes (in words): Alamar blue viability assay; for EC50: Trypanosoma brucei, read-out: EC50, WT, Mean, Alamar blue assay, wild-type sensitive control strain
Summary of the method: (§1)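 Bloodstream-form T. b. brucei s427 grown in HMI-9 with 10% FBS at 37°C under 5% CO2. Resistant lines were made by months of stepwise-increasing exposure to the analog, then cloned by limiting dilution. Viability was read by resazurin (Alamar blue) reduction. Thymidine rescue was tested by adding 100 μM thymidine.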

5FURes T. b. brucei = assay: Alamar blue drug sensitivity assay, 5FURes; type: cell-based, Trypanosoma brucei brucei; conditions: for EC50: Trypanosoma brucei, read-out: EC50, 5FURes, Mean; for RF, 5FURes: resistance factor: IC50(resistant clone)/IC50(WT)
Summary of the method: as §1

5FOARes T. b. brucei = assay: Alamar blue drug sensitivity assay, 5FOARes; type: cell-based, Trypanosoma brucei brucei; conditions: for EC50: Trypanosoma brucei, read-out: EC50, 5FOARes, Mean; for RF, 5FOARes: resistance factor: IC50(resistant clone)/IC50(WT)
Summary of the method: as §1

5F-2′dURes T. b. brucei = assay: Alamar blue drug sensitivity assay, 5F-2′dURes; type: cell-based, Trypanosoma brucei brucei; conditions: for EC50: Trypanosoma brucei, read-out: EC50, 5F-2′dURes, Mean; for RF, 5F-2′dURes: resistance factor: IC50(resistant clone)/IC50(WT)
Summary of the method: as §1

[2] = system: T. b. brucei bloodstream forms; assay: Uptake of other radiolabeled pyrimidines by wild-type bloodstream forms; type: cell-based, Trypanosoma brucei brucei; conditions: over 15 min; 2.5 μM [3H]-2′-deoxycytidine, 0.25 μM [3H]-cytosine, 1 μM [3H]-thymine
[3] = system: TbT1 (P1-type nucleoside transporter); assay: [3H]-thymidine transport in bloodstream forms; type: cell-based, Trypanosoma brucei brucei; conditions: bloodstream forms
TbU3 uracil transporter = assay: [3H]-uracil transport in bloodstream forms; type: cell-based, Trypanosoma brucei brucei
TbU3 = assay: [3H]-2′deoxyuridine transport in bloodstream forms; type: cell-based, Trypanosoma brucei brucei
[4] = system: s427WT T. b. brucei bloodstream forms; assay: Kinetic parameters of pyrimidine transport in wild-type bloodstream forms; type: cell-based, Trypanosoma brucei brucei; conditions: [3H]-permeant; strain s427WT
Summary of the method: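 Log-phase cells were washed into HEPES/bicarbonate glucose buffer (pH 7.3) at 1 × 10^8/ml and mixed with an equal volume of [3H]-permeant, with or without unlabeled competitor, at ambient temperature. Uptake was stopped with ice-cold buffer containing saturating unlabeled permeant, then cells were spun through oil. Counts were corrected for nonspecific binding and Km, Vmax and Ki obtained by curve fitting. Runs were in triplicate. Thymidine: 10 μM label, 15 min. Orotic acid: 10 min.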

O=c1cc[nH]c(=S)[nH]1 [2-Thiouracil]
Ki (TbU1): 640 ± 110 µM

O=c1ccnc[nH]1 [4(3H)Pyrimidone]
Ki (TbU1): 1670 ± 180 µM

Nc1ncnc2[nH]cnc12 [Adenine]
Ki, U1 (TbU1): NE, 1000

Cc1cn([C@H]2CC[C@@H](CO)O2)c(=O)[nH]c1=O [3′-deoxythymidine]
effect on bloodstream trypanosomes (in words) [1]: no effect up to at least 1 mM

Nc1ncnc2c1ncn2[C@@H]1O[C@H](CO)[C@@H](O)[C@H]1O [Adenosine]
Ki, U1 (TbU1): NE, 1000

Nc1nc2c(ncn2[C@@H]2O[C@H](CO)[C@@H](O)[C@H]2O)c(=O)[nH]1 [Guanosine]
Ki, U1 (TbU1): NE, 1000

O=c1nccc[nH]1 [2-Pyrimidone]
Ki (TbU1): 5400 ± 1300 µM

Sc1ncccn1 [2-Mercaptopyrimidine]
Ki, U1 (TbU1): NE, 500

N=C(N)c1ccc(OCCCCCOc2ccc(C(=N)N)cc2)cc1 [Pentamidine]
EC50 (5FURes T. b. brucei): 0.0073 µM | RF, 5FURes (5FURes T. b. brucei): 0.94 | EC50 [1]: 0.0078 µM | EC50 (5FOARes T. b. brucei): 0.017 µM | RF, 5FOARes (5FOARes T. b. brucei): 2.2 | EC50 (5F-2′dURes T. b. brucei): 0.0079 µM | RF, 5F-2′dURes (5F-2′dURes T. b. brucei): 1.0

O=c1[nH]cc([N+](=O)[O-])c(=O)[nH]1 [5-Nitrouracil]
Ki, U1 (TbU1): NE, 1000

O=c1cn[nH]c(=O)[nH]1 [6-Azauracil]
Ki (TbU1): ~1000 µM | EC50 (5FURes T. b. brucei): 157 µM | RF, 5FURes (5FURes T. b. brucei): 0.16 | EC50 [1]: 958 µM | EC50 (5FOARes T. b. brucei): 1390 µM | RF, 5FOARes (5FOARes T. b. brucei): 1.4 | EC50 (5F-2′dURes T. b. brucei): 1100 µM | RF, 5F-2′dURes (5F-2′dURes T. b. brucei): 1.2

Cn1ccc(=O)[nH]c1=O [1-Methyluracil]
Ki, U1 (TbU1): NE, 10000

Cc1c[nH]c(=O)[nH]c1=O [Thymine]
Ki (TbU1): > 1000 µM | accumulation of radiolabeled permeant (in words) [2]: did not detectably accumulate | effect on [3H]-thymidine transport (in words) [3]: little or no effect

O=c1[nH]c(=S)ccn1[C@@H]1O[C@H](CO)[C@@H](O)[C@H]1O [4-thiouridine]
effect on bloodstream trypanosomes (in words) [1]: no effect up to at least 1 mM

O=C(O)c1[nH]c(=O)[nH]c(=O)c1F [5-Fluoroorotic acid, 5-fluoroorotic acid]
EC50 (5FURes T. b. brucei): 98 µM | RF, 5FURes (5FURes T. b. brucei): 6.9 | EC50 [1]: 14.1 µM | EC50 (5FOARes T. b. brucei): 1180 µM | RF, 5FOARes (5FOARes T. b. brucei): 83 | EC50 (5F-2′dURes T. b. brucei): 13.3 µM | RF, 5F-2′dURes (5F-2′dURes T. b. brucei): 0.94

O=c1[nH]cnc2nc[nH]c12 [Hypoxanthine]
Ki, U1 (TbU1): NE, 1000 | Ki, U3 (TbU3 uracil transporter): NE, 1000

Nc1nc(=O)n([C@H]2C[C@H](O)[C@@H](CO)O2)cc1F [5Fl-2’-Ctd, 5-fluoro-2′-deoxycytidine]
EC50 (5FURes T. b. brucei): 55 µM | RF, 5FURes (5FURes T. b. brucei): 1.1 | EC50 [1]: 49.4 µM | reduction of sensitivity by addition of 100 μM thymidine ([1]; wild-type): 78 fold | EC50 (5FOARes T. b. brucei): 126 µM | RF, 5FOARes (5FOARes T. b. brucei): 2.6 | EC50 (5F-2′dURes T. b. brucei): > 5000 µM | RF, 5F-2′dURes (5F-2′dURes T. b. brucei): >100

O=c1ccn([C@H]2C[C@H](O)[C@@H](CO)O2)c(=O)[nH]1 [2’Deoxyuridine, 2′-deoxyuridine]
rate of [3H]-2′deoxyuridine uptake (TbU3; 0.5 μM [3H]-2′deoxyuridine): 0.00045 pmol (10^7 cells)^−1s^−1 | rate of [3H]-2′deoxyuridine transport (TbU3; 5 μM [3H]-2′deoxyuridine, linear over 4 min): 0.0051 ± 0.0003 pmol/10^7 cells/s | inhibition of [3H]-2′deoxyuridine transport by unlabeled 2′-deoxyuridine (TbU3; 5 μM label, 2.5 mM unlabeled): 76% | Km [4]: 810 ± 310 µM | Vmax [4]: 1.3 ± 0.7 pmol (10^7 cells)^−1s^−1 | Km (TbU3 uracil transporter; read-out: Km, U3, bloodstream forms (BSF), Km of the permeant itself): 810 ± 130 µM

Nc1cc[nH]c(=O)n1 [Cytosine]
Ki, U1 (TbU1): NE, 1000 | accumulation of radiolabeled permeant (in words) [2]: did not detectably accumulate

O=c1[nH]c(=O)n([C@@H]2O[C@H](CO)[C@@H](O)[C@H]2O)cc1F [5-fluorouridine]
effect on bloodstream trypanosomes (in words) [1]: no effect up to at least 1 mM; also recorded: no effect on trypanosome growth
